# Bioassay records from PubChem.
# Most compounds without a hit are left out; they make up all but 4.7% or so of the library.
# Jurkat NFkB inh: inhibitors of the PMA/ionomycin-induced NF-kB reporter in Jurkat cells; PMA/ionomycin-induced NF-kB luciferase reporter, luminescence; inhibition, % at 4 µM; 330,000 compounds, 0.53% hits; AID 435003; in the data active means inhibition above about 50%
# aSyn 5UTR inh: 5' untranslated region of α-synuclein, MLPCN primary screen. alpha-synuclein 5'UTR reporter, inhibitor activity. inhibition, % (tested at 7.5 µM). AID 1813. 300,000 compounds, 0.82% hits; in the data active means inhibition above about 60%; inconclusive means no clear call, values can overlap the other calls;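 further: H4 neuroglioblastoma cells stably carrying SNCA 5'UTR luciferase fusion; 0% = DMSO wells and 100% = positive control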
# IMP-1 inhibitor: blocks Pseudomonas aeruginosa IMP-1 metallo-beta-lactamase | 290,000 compounds, 0.45% hits | purified IMP-1, nitrocefin hydrolysis, epi-absorbance fluorescence | inhibition, % at 5.6 µM | AID 1556;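 active means inhibition above the mean plus 3 SD of all compounds in the same screening run, cut at about 4.5% in these data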;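 further: 0% = IMP-1 with DMSO and 100% = DMSO wells lacking enzyme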
#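 System: purified recombinant IMP-1 beta-lactamase. Medium: Zinc- and detergent-supplemented HEPES buffer, pH 7.1. Compound: one 5.6 µM dose […]. Schedule: 15 min preincubation plus 25 min reaction at 25 °C. Technique: Epi-absorbance fluorescence, 480 nm excitation, 530 nm emission.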
# VIM-2 inhibitor: inhibitors of Pseudomonas aeruginosa VIM-2 metallo-beta-lactamase; purified VIM-2, nitrocefin hydrolysis, epi-absorbance fluorescence; inhibition, % at 5.6 µM; 290,000 compounds, 0.89% hits; AID 1527;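 active means inhibition above the mean of all tested compounds plus 3 SD, cutoff set per screening run, cut at about 7.5% in these data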;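 further: red hydrolysis product quenches plate fluorescence so inhibitors raise well fluorescence; 0% = enzyme with DMSO and 100% = DMSO without enzyme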
# Mdm2-MdmX inh: inhibitors of human Mdm2/MdmX interaction. O15151+Q00987. SaOS-2 split-luciferase Mdm2/MdmX complementation, luminescence. inhibition, % at 8 µM. 330,000 compounds, 3% hits;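 active means inhibition of at least 50% at 8 µM in the primary screen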
# 697 NFkB inh: inhibitors of the PMA/ionomycin-induced NF-kB reporter in 697 B cells. 697 B-cell NF-kB luciferase reporter, 16 h. inhibition, % at 4 µM. 330,000 compounds, 0.33% hits; in the data active means inhibition above about 35%
# Mdm2 MdmX conf: confirmation of human Mdm2/MdmX interaction inhibitors; shares compounds with Mdm2-MdmX inh; Mdm2-MdmX binding, luminescent assay; inhibition, % at 8 µM; 10,000 compounds, 55% hits; AID 489028; in the data active means inhibition above about 40%
# FLuc counter: full-length luciferase inhibition in Mdm2/MdmX counter-screen | AID 504607 | inhibition, % at 8 µM | 6,200 compounds, 77% hits | shares compounds with Mdm2-MdmX inh | SaOS-2 full-length luciferase counterscreen, luminescence;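 active means mean inhibition at 8 µM reaching about 37%, which flags the compound as non-specific, limit read from the data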;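 further: p53-null SaOS-2 cells with luciferase driven by a doxycycline-inducible promoter; compound on cells about two nights before reading with doxycycline added after day one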
# * = called active by the depositor; ? = inconclusive; nt = no result shown.
SMILES,Jurkat NFkB inh,aSyn 5UTR inh,IMP-1 inhibitor,VIM-2 inhibitor,Mdm2-MdmX inh,697 NFkB inh,Mdm2 MdmX conf,FLuc counter
COc1ccc(-c2csc(NC(=O)c3ccc(OCC(=O)N4CCOCC4)c(OC)c3)n2)cc1OC,21.6,16.1,-1.6,1.5,57.8*,32.3,38.8,nt
COc1ccc2oc3ccccc3c(=O)c2c1,-91.1,-161.5,-2.9,0.1,-7.5,-50.0,nt,nt
CC12CC(c3ccccc3O1)N(C(=O)c1ccco1)C(=S)N2c1ccc(F)cc1 (configuration not stated),0.9,-24.1,-2.1,-0.3,50.8*,-1.8,30.2,nt
Cc1cc2cc(CCNC(=O)C(C)C)c(=O)[nH]c2cc1C,6.3,15.6,3.3,0.1,8.2,-1.6,nt,nt
CCc1cc2c(=O)c(-c3cnn(-c4ccccc4)c3)c(C)oc2cc1OCC(=O)Nc1ccc(F)c(F)c1,-8.6,-0.3,-2.1,-3.0,61.7*,5.0,73.8*,87.0*
O=C1CN(c2nc(-c3ccccc3)c3cc(Cl)ccc3n2)c2ccccc2N1,5.9,5.3,-0.8,2.1,67.8*,1.2,0.9,nt
CC(C)c1ccc2c(c1)C1(NN=C(c3ccccc3)S1)C(=O)N2 (configuration not stated),-50.3,52.6,-0.6,-0.5,59.0*,-60.2,69.2*,69.2*
CCOC(=O)C1=C(C)N=C2SC(C(=O)OC)=CC(=O)N2C1c1ccc(OC)cc1 (configuration not stated),8.7,15.6,-3.1,-4.1,-1.6,10.1,nt,nt
COc1ccc2[nH]c(C)c(C(=O)CN(C)CC3OCCO3)c2c1,5.3,-2.1,-1.6,-1.8,15.4,16.4,nt,nt
CCCCOc1ccc(C(=O)NCC2(c3ccc(OC)cc3)CCOCC2)cc1,13.6,11.4,-0.7,-0.9,18.1,26.4,nt,nt
O=c1c(Cl)c(Cl)cnn1Cc1nnc(-c2ccccc2Br)o1,17.7,-66.1,-4.6,-1.3,100.3*,-24.5,99.9*,54.1*
Cc1ccccc1C(=O)Nc1sc(C)c(C)c1C(=O)c1ccccc1,5.6,32.8,-2.2,-2.0,19.3,-14.4,nt,nt
Cc1ccc(C(=O)N/N=C/c2ccc(-c3cccc(C(F)(F)F)c3)o2)cn1,25.0,65.2*,-3.7,-4.8,58.2*,-82.7,53.0*,49.6*
COc1ccc(C(=O)Nc2ccccc2C(N)=O)cc1,-86.5,-17.3,-2.2,-2.0,-77.5,-48.2,nt,nt
NC(=O)NCCCC(NC(=O)c1ccc(C#CC2(O)CCCCC2)cc1)C(=O)O (configuration not stated),2.0,12.3,-2.6,-3.4,61.3*,-26.8,5.7,nt
CCOC(=O)c1c2ccc(OCC(=O)N/N=C/c3ccc(C)cc3)cc2n2ccccc12,5.8,29.9,-2.7,-1.4,83.8*,13.1,78.8*,107.0*
COc1cccc(C(C[N+](=O)[O-])c2c(C)[nH]n(-c3ccccc3)c2=O)c1 (configuration not stated),3.1,-23.3,1.7,12.1*,65.2*,3.9,25.4,nt
CN1C(=O)c2ccc(Oc3ccccc3)cc2C1=O,6.0,-7.9,nt,nt,3.0,1.5,nt,nt
OC(CN1CCCCC1)Cn1c2ccc(Cl)cc2c2cc(Cl)ccc21 (configuration not stated),2.9,-2.4,3.8,2.7,74.9*,-11.5,20.5,nt
CCc1ccc(NC(=O)c2ccc3c(c2)C(=O)N(CCOC)C3Nc2ccc(CC)cc2)cc1 (configuration not stated),-33.4,-33.2,-0.1,-0.7,81.3*,-16.5,40.0*,99.5*
O=c1c(C(c2nnnn2C2CCCCC2)N2CCCCC2)coc2ccc(Cl)cc12 (configuration not stated),1.8,7.6,-2.1,-0.4,52.7*,10.6,-1.6,nt
Cc1nn(-c2ccccc2)c2nc(N)c(C#N)c(-c3ccc(O)c(O)c3)c12,-2.3,35.3,-1.6,4.9,55.2*,4.7,23.1,nt
CC(=O)Nc1ccc(S(=O)(=O)NCCC(=O)OCC(=O)NNC(=O)c2ccccc2)cc1,5.3,-1.3,nt,nt,20.0,12.0,nt,nt
CCCCCc1cc(=O)oc2c(C(CCN3CCCC(C)C3)c3ccc(OC)cc3)c(OC)cc(OC)c12 (configuration not stated),12.9,21.5,nt,nt,86.4*,6.2,41.5*,50.1*
COc1ccc(C)cc1Nc1n[n+](-c2ccccc2)c(-c2ccc(SC)cc2)s1,-65.5,-5.4,-4.8,-4.9,11.6,0.3,nt,nt
SMILES,Jurkat NFkB inh,aSyn 5UTR inh,IMP-1 inhibitor,VIM-2 inhibitor,Mdm2-MdmX inh,697 NFkB inh,Mdm2 MdmX conf,FLuc counter
Cc1cc(C(=O)OCC(=O)NCc2ccco2)c(C)n1-c1ccc(F)cc1,43.7,80.4*,-1.4,-3.3,56.2*,-50.1,52.1*,66.3*
CCn1cc(C(c2ccccc2)C(C(C)=O)[N+](=O)[O-])c2ccccc21 (configuration not stated),12.2,-15.5,-3.2,-1.3,17.6,-10.9,nt,nt
COc1ccc(C(=O)N/N=C(\C)c2ccc3c(c2)C2C=CCC2C(c2ccccc2)N3)cc1 (configuration not stated),nt,nt,-1.2,-4.4,nt,nt,nt,nt
Cc1cccc2sc(NNC(=O)c3ccc(S(=O)(=O)N4CC(C)CC(C)C4)cc3)nc12 (configuration not stated),-3.3,81.5*,-4.3,-3.9,88.4*,10.1,86.7*,55.2*
Cc1cc(N/N=C/c2cccc(Cl)c2)nc(-n2nc(C)cc2C)n1,2.5,12.2,-3.0,-2.0,64.0*,10.1,30.7,nt
COC(=O)[C@H](Cc1ccc(O)cc1)NC(=O)Cn1cnc2c(OCc3ccccc3)ncnc21,1.4,nt,nt,nt,-18.1,-5.5,nt,nt
CC(C)C(=O)N1CCN(c2ccc(NC(=O)COc3ccccc3[N+](=O)[O-])cc2)CC1,2.1,34.3,-2.6,-2.4,28.6,-10.9,nt,nt
Cc1ccc(NS(=O)(=O)c2cc(-c3n[nH]c(=O)c4ccccc34)ccc2C)cc1,42.4,16.2,-1.2,-1.1,64.0*,-35.8,65.7*,50.2*
COc1ccccc1-c1c(C#N)c(N)nc2c1CCc1ccccc1-2,10.6,-196.3,-3.0,-1.8,69.8*,-11.5,70.5*,52.9*
COc1ccc(CCn2c(C3CCCCC3)nc3c(c(=O)c4ccccc4n3C)c2=O)cc1,36.4,75.0*,-2.4,1.0,81.2*,-87.0,50.0*,45.1*
COC(=O)c1ccc(-c2csc(NC(=O)c3ccc(S(=O)(=O)N4CCc5ccccc5C4)cc3)n2)cc1,-2.3,11.9,-3.4,1.4,50.7*,-9.8,9.6,nt
COC(=O)C1CCN(CC(=O)NC(=O)NC2CCCCC2)CC1,-0.8,22.2,-2.0,-3.2,-6.5,-2.7,nt,nt
O=C(COC(=O)c1ccc(O)cc1)NC1CCCCCC1,6.4,nt,nt,nt,-9.5,25.6,nt,nt
CCC1(CC)NC(=O)N(CC(=O)OCC(=O)Nc2ccc(OC(F)(F)F)cc2)C1=O,-11.8,nt,nt,nt,-7.8,2.2,nt,nt
O=C(COc1cccc2c1CCNC2=O)Nc1ccc(F)cc1,4.9,-11.8,nt,nt,8.0,18.6,nt,nt
O=C(/C=C/Nc1ccc(F)cc1F)c1ccco1,-64.0,23.7,-1.7,-6.1,-90.9,-153.5,nt,nt
O=C(Nc1ccc(Cl)c(S(=O)(=O)N2CCCCC2)c1)c1cccnc1,0.2,nt,nt,nt,10.3,-5.9,nt,nt
